Converted amounts (≈) assume the structure as drawn. The source made the active and inactive calls. The calls are words filed in the database; no cut-off is given here.
How the values were obtained:
MCF7 = assay: Cytotoxicity against human MCF7 cells assessed as growth inhibition at 10 uM after 48 hrs by sulphorhodamine B assay; format: functional; conditions: MCF7, 48 h, read-out: GI
Procedure, shortened: (§1)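 NCI-60 one-dose screen per the NCI Drug Evaluation Branch protocol. Cells given a single 10 µM concentration with 48 h continuous exposure. Growth estimated by sulphorhodamine B protein assay. Result expressed as percentage growth inhibition relative to untreated growth.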

A498 = assay: Cytotoxicity against human A498 cells assessed as growth inhibition at 10 uM after 48 hrs by sulphorhodamine B assay; format: functional; conditions: A498, 48 h, read-out: GI; procedure, shortened: as §1
Hs-578T = assay: Cytotoxicity against human Hs578T cells assessed as growth inhibition at 10 uM after 48 hrs by sulphorhodamine B assay; format: functional; conditions: read-out: GI; procedure, shortened: as §1
NCI/ADR-RES = assay: Cytotoxicity against human NCI/ADR-RES cells assessed as growth inhibition at 10 uM after 48 hrs by sulphorhodamine B assay; format: functional; conditions: read-out: GI; procedure, shortened: as §1
NCI-H522 = assay: Cytotoxicity against human NCI-H522 cells assessed as growth inhibition at 10 uM after 48 hrs by sulphorhodamine B assay; format: functional; conditions: NCI-H522, 48 h, read-out: GI; procedure, shortened: as §1
PC-3 = assay: Cytotoxicity against human PC3 cells assessed as growth inhibition at 10 uM after 48 hrs by sulphorhodamine B assay; format: functional; conditions: PC-3, 48 h, read-out: GI; procedure, shortened: as §1
HOP-92 = assay: Cytotoxicity against human HOP92 cells assessed as growth inhibition at 10 uM after 48 hrs by sulphorhodamine B assay; format: functional; conditions: HOP-92, 48 h, read-out: GI; procedure, shortened: as §1
OVCAR-5 = assay: Cytotoxicity against human OVCAR5 cells assessed as growth inhibition at 10 uM after 48 hrs by sulphorhodamine B assay; format: functional; conditions: OVCAR-5, 48 h, read-out: GI; procedure, shortened: as §1
UACC-62 = assay: Cytotoxicity against human UACC62 cells assessed as growth inhibition at 10 uM after 48 hrs by sulphorhodamine B assay; format: functional; conditions: UACC-62, 48 h, read-out: GI; procedure, shortened: as §1
IGROV-1 = assay: Cytotoxicity against human IGROV1 cells assessed as growth inhibition at 10 uM after 48 hrs by sulphorhodamine B assay; format: functional; conditions: IGROV-1, 48 h, read-out: GI; procedure, shortened: as §1
SK-MEL-5 = assay: Cytotoxicity against human SK-MEL-5 cells assessed as growth inhibition at 10 uM after 48 hrs by sulphorhodamine B assay; format: functional; conditions: SK-MEL-5, 48 h, read-out: GI; procedure, shortened: as §1
[1] = Cytotoxicity against human EKVX cells assessed as growth inhibition at 10 uM after 48 hrs by sulphorhodamine B assay; format: functional; conditions: read-out: GI; procedure, shortened: as §1
SK-OV-3 = assay: Cytotoxicity against human SKOV3 cells assessed as growth inhibition at 10 uM after 48 hrs by sulphorhodamine B assay; format: functional; conditions: SK-OV-3, 48 h, read-out: GI; procedure, shortened: as §1
CAKI-1 = assay: Cytotoxicity against human Caki1 cells assessed as growth inhibition at 10 uM after 48 hrs by sulphorhodamine B assay; format: functional; conditions: CAKI-1, 48 h, read-out: GI; procedure, shortened: as §1
MDA-MB-435 = assay: Cytotoxicity against human MDA-MB-435 cells assessed as growth inhibition at 10 uM after 48 hrs by sulphorhodamine B assay; format: functional; conditions: MDA-MB-435, 48 h, read-out: GI; procedure, shortened: as §1
MOLT-4 = assay: Cytotoxicity against human MOLT4 cells assessed as growth inhibition at 10 uM after 48 hrs by sulphorhodamine B assay; format: functional; conditions: MOLT-4, 48 h, read-out: GI; procedure, shortened: as §1
HT-29 = assay: Cytotoxicity against human HT-29 cells assessed as growth inhibition at 10 uM after 48 hrs by sulphorhodamine B assay; format: functional; conditions: HT-29, 48 h, read-out: GI; procedure, shortened: as §1
HCT-15 = assay: Cytotoxicity against human HCT15 cells assessed as growth inhibition at 10 uM after 48 hrs by sulphorhodamine B assay; format: functional; conditions: HCT-15, 48 h, read-out: GI; procedure, shortened: as §1
UO-31 = assay: Cytotoxicity against human UO31 cells assessed as growth inhibition at 10 uM after 48 hrs by sulphorhodamine B assay; format: functional; conditions: UO-31, 48 h, read-out: GI; procedure, shortened: as §1
DU-145 = assay: Cytotoxicity against human DU145 cells assessed as growth inhibition at 10 uM after 48 hrs by sulphorhodamine B assay; format: functional; conditions: DU-145, 48 h, read-out: GI; procedure, shortened: as §1
[2] = Binding affinity to DNA (unknown origin) at 5 mg/mL by RP-TLC plate analysis
Procedure, shortened: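 Reversed-phase C18 TLC plates pre-developed in methanol/water 8:2. Compound spotted at origin (5 mg/mL in methanol), then DNA (1 mg/mL in water/methanol 8:2) applied at the same spot. Plates developed in the same eluent; DNA located by anisaldehyde spray (blue). Ethidium bromide as positive control.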

T47D = assay: Cytotoxicity against human T47D cells assessed as growth inhibition at 10 uM after 48 hrs by sulphorhodamine B assay; format: functional; conditions: read-out: GI; procedure, shortened: as §1
RXF 393 = assay: Cytotoxicity against human RXF393 cells assessed as growth inhibition at 10 uM after 48 hrs by sulphorhodamine B assay; format: functional; conditions: RXF 393, 48 h, read-out: GI; procedure, shortened: as §1
ACHN = assay: Cytotoxicity against human ACHN cells assessed as growth inhibition at 10 uM after 48 hrs by sulphorhodamine B assay; format: functional; conditions: read-out: GI; procedure, shortened: as §1
RPMI-8226 = assay: Cytotoxicity against human RPMI8226 cells assessed as growth inhibition at 10 uM after 48 hrs by sulphorhodamine B assay; format: functional; conditions: RPMI-8226, 48 h, read-out: GI; procedure, shortened: as §1
K562 = assay: Cytotoxicity against human K562 cells assessed as growth inhibition at 10 uM after 48 hrs by sulphorhodamine B assay; format: functional; conditions: K562, 48 h, read-out: GI; procedure, shortened: as §1
M14 = assay: Cytotoxicity against human M14 cells assessed as growth inhibition at 10 uM after 48 hrs by sulphorhodamine B assay; format: functional; conditions: M14, 48 h, read-out: GI; procedure, shortened: as §1
HCT-116 = assay: Cytotoxicity against human HCT116 cells assessed as growth inhibition at 10 uM after 48 hrs by sulphorhodamine B assay; format: functional; conditions: HCT-116, 48 h, read-out: GI; procedure, shortened: as §1
OVCAR-4 = assay: Cytotoxicity against human OVCAR4 cells assessed as growth inhibition at 10 uM after 48 hrs by sulphorhodamine B assay; format: functional; conditions: OVCAR-4, 48 h, read-out: GI; procedure, shortened: as §1
SF-268 = assay: Cytotoxicity against human SF268 cells assessed as growth inhibition at 10 uM after 48 hrs by sulphorhodamine B assay; format: functional; conditions: SF-268, 48 h, read-out: GI; procedure, shortened: as §1
SNB-19 = assay: Cytotoxicity against human SNB19 cells assessed as growth inhibition at 10 uM after 48 hrs by sulphorhodamine B assay; format: functional; conditions: SNB-19, 48 h, read-out: GI; procedure, shortened: as §1
[3] = Displacement of methyl green from DNA (unknown origin) after 24 hrs
Procedure, shortened: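 DNA-methyl green complex was stirred in 0.05 M Tris-HCl pH 7.5 with 7.5 mmol MgSO4 at 37 °C for 24 h. Compound was dried down from EtOH in tubes and the DNA-methyl green solution added. A630 was read initially and after 24 h dark incubation at room temperature, corrected and normalized to untreated complex. IC50 is the concentration giving a 50% absorbance decrease; mean ± SD, n = 6.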

A549 = assay: Cytotoxicity against human A549 cells assessed as growth inhibition at 10 uM after 48 hrs by sulphorhodamine B assay; format: functional; conditions: A549, 48 h, read-out: GI; procedure, shortened: as §1
SNB-75 = assay: Cytotoxicity against human SNB75 cells assessed as growth inhibition at 10 uM after 48 hrs by sulphorhodamine B assay; format: functional; conditions: SNB-75, 48 h, read-out: GI; procedure, shortened: as §1
NCI-H23 = assay: Cytotoxicity against human NCI-H23 cells assessed as growth inhibition at 10 uM after 48 hrs by sulphorhodamine B assay; format: functional; conditions: NCI-H23, 48 h, read-out: GI; procedure, shortened: as §1
SR = assay: Cytotoxicity against human SR cells assessed as growth inhibition at 10 uM after 48 hrs by sulphorhodamine B assay; format: functional; conditions: read-out: GI; procedure, shortened: as §1
CCRF-CEM = assay: Cytotoxicity against human CCRF-CEM cells assessed as growth inhibition at 10 uM after 48 hrs by sulphorhodamine B assay; format: functional; conditions: read-out: GI; procedure, shortened: as §1
LOX IMVI = assay: Cytotoxicity against human LOXIMVI cells assessed as growth inhibition at 10 uM after 48 hrs by sulphorhodamine B assay; format: functional; conditions: read-out: GI; procedure, shortened: as §1
U-251 = assay: Cytotoxicity against human U251 cells assessed as growth inhibition at 10 uM after 48 hrs by sulphorhodamine B assay; format: functional; conditions: U-251, 48 h, read-out: GI; procedure, shortened: as §1
SF-295 = assay: Cytotoxicity against human SF295 cells assessed as growth inhibition at 10 uM after 48 hrs by sulphorhodamine B assay; format: functional; conditions: SF-295, 48 h, read-out: GI; procedure, shortened: as §1
HL-60(TB) = assay: Cytotoxicity against human HL-60(TB) cells assessed as growth inhibition at 10 uM after 48 hrs by sulphorhodamine B assay; format: functional; conditions: HL-60, 48 h, read-out: GI
Procedure, shortened: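 NCI-60 one-dose primary screen run to the Drug Evaluation Branch protocol. Cells are exposed to a single 10 µM concentration for 48 h continuously, and growth is read by SRB protein assay. Data are reported as percent growth of treated cells, expressed as % growth inhibition.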

SK-MEL-2 = assay: Cytotoxicity against human SK-MEL-2 cells assessed as growth inhibition at 10 uM after 48 hrs by sulphorhodamine B assay; format: functional; conditions: SK-MEL-2, 48 h, read-out: GI; procedure, shortened: as §1

Compound `CC1CCCc2c1nc1[nH]c(=S)n(-c3ccccc3)c(=N)c1c2-c1ccc(Cl)cc1` (configuration not stated) has an inhibition of growth at 10 µM (MCF7) of under 10%, an inhibition of growth at 10 µM (A498) of 25.2% and an inhibition of growth at 10 µM (Hs-578T) of under 10%. For the same compound, the inhibition of growth at 10 µM (NCI/ADR-RES) was 11.4%, the inhibition of growth at 10 µM (NCI-H522) was 31% and the inhibition of growth at 10 µM (PC-3) was 21%. The inhibition of growth at 10 µM (HOP-92) was 26.2%, the inhibition of growth at 10 µM (OVCAR-5) was 14.3% and the inhibition of growth at 10 µM (UACC-62) was 25.3%. For the same compound, the inhibition of growth at 10 µM (IGROV-1) was 33.3%, the inhibition of growth at 10 µM (SK-MEL-5) was 12% and the inhibition of growth at 10 µM [1] was 31%. For the same compound, the inhibition of growth at 10 µM (SK-OV-3) was 10.4%, the inhibition of growth at 10 µM (CAKI-1) was under 10% and the inhibition of growth at 10 µM (MDA-MB-435) was under 10%. For the same compound, the inhibition of growth at 10 µM (MOLT-4) was 40%, the inhibition of growth at 10 µM (HT-29) was under 10% and the inhibition of growth at 10 µM (HCT-15) was 10%. For the same compound, the inhibition of growth at 10 µM (UO-31) was 44.4%, the inhibition of growth at 10 µM (DU-145) was 13% and the Activity [2] was “Active”. It also gave an inhibition of growth at 10 µM (T47D) of 50%, an inhibition of growth at 10 µM (RXF 393) of 17.8% and an inhibition of growth at 10 µM (ACHN) of 11.3%. The inhibition of growth at 10 µM (RPMI-8226) was 66%, the inhibition of growth at 10 µM (K562) was 28.5% and the inhibition of growth at 10 µM (M14) was 17.3%. It also gave an inhibition of growth at 10 µM (HCT-116) of 34%, an inhibition of growth at 10 µM (OVCAR-4) of 14.5% and an inhibition of growth at 10 µM (SF-268) of under 10%. The inhibition of growth at 10 µM (SNB-19) was under 10%, the IC50 [3] was 0.097 µg/mL (≈ 0.224 µM) and the inhibition of growth at 10 µM (A549) was 18.9%. For the same compound, the inhibition of growth at 10 µM (SNB-75) was 13.9%, the inhibition of growth at 10 µM (NCI-H23) was 11.5% and the inhibition of growth at 10 µM (SR) was under 10%. For the same compound, the inhibition of growth at 10 µM (CCRF-CEM) was 20.7%, the inhibition of growth at 10 µM (LOX IMVI) was 13.1% and the inhibition of growth at 10 µM (U-251) was 15.2%. The inhibition of growth at 10 µM (SF-295) was 12.8%, the inhibition of growth at 10 µM (HL-60(TB)) was 24.2% and the inhibition of growth at 10 µM (SK-MEL-2) was 11.3%.
